From the EternaBench riboswitch data

Tested on: MS2 coat protein
Experiment: apparent Kd, MS2 coat protein; higher = weaker binding; RNA-MaP array; FMN 200 µM where present
How it was run: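 Designs on Illumina sequencing-chip clusters, transcribed by stalled E. coli RNA polymerase, were exposed to SNAP-549-labelled MS2 coat protein in doubling steps from 0.7 or 1.5 nM up to 3 µM, without and then with constant ligand. The buffer held 100 mM Tris-HCl pH 7.5, 80 mM KCl, 4 mM MgCl2, BSA, DTT, yeast tRNA and Tween-20. Apparent Kd values are medians of filtered per-cluster binding-curve fits to green signal normalised to red-channel RNA signal and control-cluster median Fmax.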

[1] = designed as: OFF switch for flavin mononucleotide, no ligand
[2] = ligand present: flavin mononucleotide, designed as: OFF switch for flavin mononucleotide
[3] = designed as: ON switch for flavin mononucleotide, no ligand
[4] = ligand present: flavin mononucleotide, designed as: ON switch for flavin mononucleotide

AGUCCUGACGUCAGGAUAUCCGGCCAAUAGGCCAAGGAGAAGGGACAUGAGGAUCACCCAUGUGCUUGGGUCCG
apparent Kd [1]: 0.0232 µM | apparent Kd [2]: 0.0402 µM

GACAGCUCGUGAGGAUAUACAACACUGCUUCGGCAGUGUAUUAAGAUCACAUGAGGAUCACCCAUGUAGAAGGCACGAGCUGAU
apparent Kd [1]: 0.0135 µM | apparent Kd [2]: 0.319 µM

GUCAGCUCGUGAGGAUAUACAACACUGCUUCGGCAGUGGAUUAAGAUCACAUGAGGAUCACCCAUGUAGAAGGCACGAGCUGAU
apparent Kd [1]: 0.0162 µM | apparent Kd [2]: 0.423 µM

GCUGCUCAUGAGAAGGCGAUCAUGAAACAUGAUCGAGGAUAUCAUGUAAACAUGAGGAUCACCCAUGUAUGGGUAUUAUGCAGC
apparent Kd [3]: 0.117 µM | apparent Kd [4]: 0.0405 µM

UCACGGGACUAAGGAUAUACAUGAUCCAUUUUUGUAGAAGGUAGAAUGUUAGAUCAUAAACUAAACAUGAGGAUCACCCAUGUU
apparent Kd [1]: 0.0235 µM | apparent Kd [2]: 0.0225 µM

CCAUCAGCGAACGUAUCGGUUGGACAUGAGGAUCACCCAUGUAGAAGGACAGGAGUAUUACGGCUGUAGGAUAUACAUUUAGUG
apparent Kd [1]: 0.0213 µM | apparent Kd [2]: 0.018 µM

AGAUAUAACUCAGGAUAUCAGCAUGGGUAGAUUACAUGAGGAUCACCCAUGUGCAUGUCCCGGCAUGAGAAGGGAGUAACGCAA
apparent Kd [3]: 0.0818 µM | apparent Kd [4]: 0.0274 µM

GCUGACGAUGUAGGAUAUCUCGACGAUAAGUCGAGAGAAGGACAUGAGGAUCACCCAUGUAACUCAACGUCAGCGAGGAAACUC
apparent Kd [1]: 0.0178 µM | apparent Kd [2]: 0.0206 µM

CUGGAUAGAGGAUAUUGUGCUGCUGACAUGAGGAUCACCCAUGUAUGUUAACUCGGCCGUCGAGAAGGCUAACAGG
apparent Kd [1]: 0.0247 µM | apparent Kd [2]: 0.0153 µM

CUAAUGUGAGGAUAUGGUGUUGAUCGCAGGAAGGAGAUUCUCCAGAAGGCACAUGAGGAUCACCCAUGUAGUGA
apparent Kd [1]: 0.103 µM | apparent Kd [2]: 0.0511 µM

AUUUAUUUACAGAAGGAGUAUGAUAAUGUUUUACUAGGAUAUGUAUACAUGAGGAUCACCCAUGUUAUUAUAGGUUUUUUAUGU
apparent Kd [1]: 0.0103 µM | apparent Kd [2]: 0.00708 µM

GUAGCAUACCGAGGAUAUUCAACGACAAAGUCGACAUGAGGAUCACCCAUGUGGCGAAAGCCUUGGGAGAAGGCGGAAUGCUAC
apparent Kd [3]: 0.0165 µM | apparent Kd [4]: 0.0111 µM

ACCACGUUAGCGAUAUGAUCGAGAGAUCAUGUCGCUAAUUUUAGAAGGACAUGAGGAUCACCCAUGUAGGAUAUGGGACGUGGA
apparent Kd [3]: 0.0147 µM | apparent Kd [4]: 0.00788 µM

AAUAAGCUAGGAUAUACAUGAGGAUCACCCAUGUGAGGGCACGGCCGGCGCGGGCCCGGUAGAAGGAGUCAUAA
apparent Kd [1]: 0.0286 µM | apparent Kd [2]: 0.0236 µM

GUUAAGUGAGGAUAUGGUGAGUAGUGCCUGAGCGCUGCUCACCAGAAGGCACAUGAGGAUCACCCAUGUAUAGC
apparent Kd [1]: 0.0157 µM | apparent Kd [2]: 0.028 µM

UUACGGAUAGAGGAUAUAUUAAGGAAAGUUUCGAUAGAAGGCUAGACAUGAGGAUCACCCAUGUAUAUUGGGAU
apparent Kd [1]: 0.131 µM | apparent Kd [2]: 0.151 µM

UACCUGAGGCUUUGCUUUAGGCUUACAUGAGGAUCACCCAUGUAGGAUAUGGUAGGCAAAGCUUACCAGAAGGACAUGGAAAUU
apparent Kd [1]: 0.019 µM | apparent Kd [2]: 0.0666 µM

GUGUACAGAGGAUAUACUCAUGGAGUUACGAAAGUAACUUCACAUGAGGAUCACCCAUGUAGAAGGCUGUACAC
apparent Kd [1]: 0.473 µM | apparent Kd [2]: 0.293 µM

GCGUAAUAGGUGUAGCUAGUCGUACAAGAAGGGUGGUGAACAUGAGGAUCACCCAUGUGGUCAAUACAGGAUAUUGUUAUACGC
apparent Kd [3]: 0.832 µM | apparent Kd [4]: 0.112 µM

GGACGUCACAUGAACAUGAGGAUCACCCAUGUAAAUUCUCAUGAGGAUAUGGAUCCUAAUUGGAUCCAGAAGGCGUGGACGUCC
apparent Kd [3]: 1.03 µM | apparent Kd [4]: 0.415 µM

UCACGGGAUUGAGGAUAUAUAUUAAUUUUUUUUAUAGAAGGCAAAUUGUUAGAUUAUUCACUAUACAUGAGGAUCACCCAUGUU
apparent Kd [1]: 0.0293 µM | apparent Kd [2]: 0.0266 µM

GGAUAGGACAGAGGAUAUACGGAUAGGAUCUACUAUCUUUCUCAAAUAACAUGAGGAUCACCCAUGUAGAAGGCUGUCCUAUCG
apparent Kd [1]: 0.0215 µM | apparent Kd [2]: 0.122 µM

GGAGCUCACAUUAACAUGAGGAUCACCCAUGUCUCUAGACAUGAGGAUAUGGAUCCUAAUUGGAUCCAGAAGGCAUGGAGCUCC
apparent Kd [3]: 1.45 µM | apparent Kd [4]: 0.118 µM

UUACUAUUACAGAAGGUUAAAUAAUAUAUAAAUGAAGGAUAUGUAACAUGAGGAUCACCCAUGUUUCACCCAUAUGAGGAUCAC
apparent Kd [1]: 0.00849 µM | apparent Kd [2]: 0.00799 µM

AUCAGCUCGUCAGGAUAUACAUCACUGCUUCGGCAGUGUAUCUUAACAACAUGAGGAUCACCCAUGUAGAAGGGACGAGCUGAU
apparent Kd [1]: 0.0176 µM | apparent Kd [2]: 0.0245 µM

AAAAAGGUAGGAUAUACGAAAAAAAAGGGUAAAAUAAAUAAACAUGAGGAUCACCCAUGUAGAAGGACCAAAAA
apparent Kd [1]: 0.0253 µM | apparent Kd [2]: 0.0644 µM

ACUGAUCAUGAGGAUAUGCGCCAGAACGCCGGCGUAGAAGGCGUGACAUGAGGAUCACCCAUGUCAGUUCGCGA
apparent Kd [1]: 0.0592 µM | apparent Kd [2]: 0.0603 µM

GUUAAUUAGUGAGGAUAUACAUAAUUUAAUACUGUAGAAGGCACAAUCCUCAAGACAUGAGGAUCACCCAUGUGAUAAUAAGCU
apparent Kd [1]: 0.0349 µM | apparent Kd [2]: 0.174 µM

CUAUAUAAUACCUCAUGUACAUGAGGAUCACCCAUGUUAACUUAGGAUAUAUUUAUAUUAAUAGAGUAGAAGGAAGUACUAUUU
apparent Kd [1]: 0.0221 µM | apparent Kd [2]: 0.0174 µM

AAAAUGUAAGGAUAUCGUCCCGUAAAUAUCGGGAAAAUUGUCGAGAAGGUACAUGAGGAUCACCCAUGUUCCUG
apparent Kd [1]: 0.0167 µM | apparent Kd [2]: 0.0182 µM

AUUGUAGGAGGAUAUACAUGAGGAUCACCCAUGUCGUCCCAGGAGGACACCUUCCCAUGUAGAAGGCCUGGGAC
apparent Kd [1]: 0.0314 µM | apparent Kd [2]: 0.0193 µM

AGUCAGACAGGAUAUACGUGGAUGGAACACUUAUUUCCACUACAUGAGGAUCACCCAUGUAGAAGGGUCUGACA
apparent Kd [1]: 0.0188 µM | apparent Kd [2]: 0.0197 µM

GGUGGUCUUGUGAGGAUAUGGUUGGAUGCAUAUGAUCAGAAGGCACAUGAGGAUCACCCAUGUGGAAUACCACU
apparent Kd [1]: 0.0373 µM | apparent Kd [2]: 0.234 µM

GGCUACGUUUCGUAGCAGCUAGGUGAGGAUAUUCAAUUUUUCACAUGAGGAUCACCCAUGUAUGUGAAGAAGGCGCCUAGAAAG
apparent Kd [3]: 0.0126 µM | apparent Kd [4]: 0.00485 µM

UGGUACAUGGGAGGAUAUGGGUUGAUAACAUGAGGAUCACCCAUGUUAAAUAUGCCUAAUGGCAACUAGAAGGCCCAUGUACCU
apparent Kd [3]: 0.377 µM | apparent Kd [4]: 0.0408 µM

UUGCUACAUGAGGAUCACCCAUGUCAGGAUAUAGUGCAUAGCGUGGAAGCUCUGUCGAUUAGAAGGGACUGUCU
apparent Kd [1]: 0.0253 µM | apparent Kd [2]: 0.0274 µM

GUGGUCAGACAUGAGGAUCACCCAUGUGGAAUAAAUAAGGAGAAGGAUAUGCAAUAUAGGAUAUAGCAGAAGGUCUGGUUGGUG
apparent Kd [3]: 0.0801 µM | apparent Kd [4]: 0.0927 µM

AAUCAGUCAGGAUAUCGUUAAUUUAAUUGUUUGUUUUAGUUCGAGAAGGGACAUGAGGAUCACCCAUGUACUCA
apparent Kd [1]: 0.0231 µM | apparent Kd [2]: 0.0288 µM

GGGUUGUGAGGAUAUUAGUUGUACGUCAAUAGACGUAUAGGUGAGAAGGCACAUGAGGAUCACCCAUGUUCCUG
apparent Kd [1]: 0.0238 µM | apparent Kd [2]: 0.0569 µM

GCACUUACGUUAGGAUAUGGAUCGGAAAACGAUCCAGAAGGAAUAUGGGAACAUGAGGAUCACCCAUGUUCCACAGACAAGUGC
apparent Kd [3]: 0.0433 µM | apparent Kd [4]: 0.0259 µM

CAAUUGGCACAGAAGGGUGACAUGAGGAUCACCCAUGUAGCGUGGCACUCAGGAGGAACCACGCCACAGGAUAUGUGCCGGCAC
apparent Kd [3]: 0.0885 µM | apparent Kd [4]: 0.0868 µM

CUGUACAUAGGAUAUAGUUGCUUUUACAUGAGGAUCACCCAUGUCACUCCUCUCUCUCUUCUAGAAGGAUGUUUCU
apparent Kd [1]: 0.0724 µM | apparent Kd [2]: 0.0538 µM

GGACAUGUCGUUUACAUGAGGAUCACCCAUGUCGAUGGACAUGAGGAUAUCGAUCCGAAUCGGAUCGAGAAGGCAUGCAUGUCC
apparent Kd [3]: 0.0418 µM | apparent Kd [4]: 0.0186 µM

CGCACUAUACAUGAGGAUCACCCAUGUUAAUAUGAGGUAGUCAGAAGGCAUUGUAUGAGAUAUUAUGAGGAUAUGAUUAGUGCG
apparent Kd [3]: 0.226 µM | apparent Kd [4]: 0.0414 µM

GACUUGUCAGGAUAUCUUACAUUUGCAUCGUAGUUACCAUUGGAGAAGGGACAUGAGGAUCACCCAUGUUUGGC
apparent Kd [1]: 0.0255 µM | apparent Kd [2]: 0.0239 µM

GUGUAGAUAGCAGGAUAUCUAUUUCCUACAUGAGGAUCACCCAUGUAGAUGAUCACCCAUGUAAAGGAGAAGGGCUAUCUAUAC
apparent Kd [3]: 0.367 µM | apparent Kd [4]: 0.165 µM

CGGAUCGCAUGAGGAUAUGGUCAGCUUUGCUGACCAGAAGGCAUGUCAUAAGACAUGAGGAUCACCCAUGUAGUUAAGAUCCGA
apparent Kd [3]: 0.576 µM | apparent Kd [4]: 0.0463 µM

GUAGCUAUCGCAGGAUAUUCAUACCGGAAACGGACAUGAGGAUCACCCAUGUGGCGAAAGCCUUGGGAGAAGGCCGAUAGCUAC
apparent Kd [3]: 1.16 µM | apparent Kd [4]: 0.789 µM

UACCUGAGGCAAAGCUUUAGGUAUACAUGAGGAUCACCCAUGUAGGAUAUGGUAGGCCUUGCUUACCAGAAGGACAUGUUAAUU
apparent Kd [1]: 0.0235 µM | apparent Kd [2]: 0.0761 µM

GAUCACUCUGUGAGGAUAUGAGGGCUCUUAGAGUAUCAGAAGGCACAUGAGGAUCACCCAUGUAUUCCGUUCUA
apparent Kd [1]: 0.0425 µM | apparent Kd [2]: 0.259 µM

AAGAAACAUGAGGAUCACCCAUGUGAGGAUAUGCAAGAAAGAAAGAAAGAAAGAAGAAGCAGAAGGCACAAAGG
apparent Kd [1]: 0.0258 µM | apparent Kd [2]: 0.0497 µM

AGAUUUGUACAUGAGGAUCACCCAUGUUAAUAGGUGGUUGUCAGAAGGCAUUAAUAGAGUUUUAAUGAGGAUAUGAAUUUACAA
apparent Kd [3]: 1.03 µM | apparent Kd [4]: 0.803 µM

UUUAUAAAUUAGAAGGCAUGAUGAAUUACAAUAGACAUGAGGAUCACCCAUGUGUGUUCAUGUCAUGAGGAUAUAGUCAUAUAU
apparent Kd [3]: 0.0175 µM | apparent Kd [4]: 0.00993 µM

UUAUGAGAGCAGGAUAUCUUAUAUUUGUAUUAAAGAGAAGGGCUCACAUGAGGAUCACCCAUGUGGUCCUAGAU
apparent Kd [1]: 0.0516 µM | apparent Kd [2]: 0.431 µM

UGGCUACAUGAGGAUCACCCAUGUCAGGAUAUGCCGUUGGAUUGACUUCGUCGUUCGGGUAGAAGGGACUGCGU
apparent Kd [1]: 0.0433 µM | apparent Kd [2]: 0.0549 µM
